Each block holds one molecule with its values, some of them ahead of it. Calls of active or inactive are those of the source. No cut-off for these calls is given here.
Experiments:
[1] = Cmax in C57BL/6 mouse brain at 25 mg/kg, ip after 1 hr by LC/MS/MS analysis; assay type: ADME, organism-based; set-up: dose 25 mg/kg, route intraperitoneal
Method in brief: (§1)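 Mice dosed intraperitoneally at 25 mg/kg. Brains and peripheral blood were collected at each point of a 6-point time course, three mice per time point. Compound concentration was measured in processed brain and blood samples. PK parameters were derived from the concentration-time profiles.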

Histone deacetylase 1 = Histone deacetylase 1 (Homo sapiens, UniProt Q13547); assay: Inhibition of human recombinant HDAC1 using acetyllysine tripeptide coupled with 7-amino-4-methylcoumarin as substrate by fluorescence assay
Histone deacetylase 2 = Histone deacetylase 2 (Homo sapiens, UniProt Q92769); assay: Inhibition of human recombinant HDAC2 using acetyllysine tripeptide coupled with 7-amino-4-methylcoumarin as substrate by fluorescence assay
Histone deacetylase 3 = Histone deacetylase 3 (Homo sapiens, UniProt O15379); assay: Inhibition of human recombinant HDAC3 using acetyllysine tripeptide coupled with 7-amino-4-methylcoumarin as substrate by fluorescence assay
[2] = Inhibition of HDAC in mouse forebrain primary neurons assessed as acetylation of histone H3K9 after 24 hrs by immunofluorescence assay
[3] = Cmax in C57BL/6 mouse brain at 25 mg/kg, ip after 0.5 hrs by LC/MS/MS analysis; assay type: ADME, organism-based; set-up: dose 25 mg/kg, route intraperitoneal; method in brief: as §1
[4] = Cmax in C57BL/6 mouse brain at 25 mg/kg, ip after 2 hrs by LC/MS/MS analysis; assay type: ADME, organism-based; set-up: dose 25 mg/kg, route intraperitoneal; method in brief: as §1
[5] = Cmax in C57BL/6 mouse brain at 25 mg/kg, ip after 6 hrs by LC/MS/MS analysis; assay type: ADME, organism-based; set-up: dose 25 mg/kg, route intraperitoneal; method in brief: as §1
[6] = Cmax in C57BL/6 mouse brain at 25 mg/kg, ip after 24 hrs by LC/MS/MS analysis; assay type: ADME, organism-based; set-up: dose 25 mg/kg, route intraperitoneal; method in brief: as §1
[7] = Cmax in C57BL/6 mouse plasma at 25 mg/kg, ip after 1 hr by LC/MS/MS analysis; assay type: ADME, organism-based; set-up: dose 25 mg/kg, route intraperitoneal; method in brief: as §1
[8] = Cmax in C57BL/6 mouse plasma at 25 mg/kg, ip after 0.5 hrs by LC/MS/MS analysis; assay type: ADME, organism-based; set-up: dose 25 mg/kg, route intraperitoneal; method in brief: as §1
[9] = Cmax in C57BL/6 mouse plasma at 25 mg/kg, ip after 2 hrs by LC/MS/MS analysis; assay type: ADME, organism-based; set-up: dose 25 mg/kg, route intraperitoneal; method in brief: as §1
[10] = Cmax in C57BL/6 mouse plasma at 25 mg/kg, ip after 6 hrs by LC/MS/MS analysis; assay type: ADME, organism-based; set-up: dose 25 mg/kg, route intraperitoneal; method in brief: as §1
[11] = Cmax in C57BL/6 mouse plasma at 25 mg/kg, ip after 12 hrs by LC/MS/MS analysis; assay type: ADME, organism-based; set-up: dose 25 mg/kg, route intraperitoneal; method in brief: as §1
[12] = Cmax in C57BL/6 mouse plasma at 25 mg/kg, ip after 24 hrs by LC/MS/MS analysis; assay type: ADME, organism-based; set-up: dose 25 mg/kg, route intraperitoneal; method in brief: as §1
[13] = Tmax in C57BL/6 mouse plasma at 25 mg/kg, ip after 0.5 to 24 hrs by LC/MS/MS analysis; assay type: ADME, organism-based; method in brief: as §1
[14] = AUClast in C57BL/6 mouse plasma at 25 mg/kg, ip after 0.5 to 24 hrs by LC/MS/MS analysis; assay type: ADME, organism-based; method in brief: as §1
[15] = AUCinfinity in C57BL/6 mouse plasma at 25 mg/kg, ip after 0.5 to 24 hrs by LC/MS/MS analysis; assay type: ADME, organism-based; set-up: dose 25 mg/kg, route intraperitoneal, time infinity; method in brief: as §1
Mus musculus [16] = assay: Half life in C57BL/6 mouse plasma at 25 mg/kg, ip after 0.5 to 24 hrs by LC/MS/MS analysis; assay type: ADME, organism-based; details: in vivo; method in brief: as §1
[17] = Apparent clearance in C57BL/6 mouse plasma at 25 mg/kg, ip after 0.5 to 24 hrs by LC/MS/MS analysis; assay type: ADME, organism-based; method in brief: as §1
[18] = Mean Residence time up to the last quantifiable time-point in C57BL/6 mouse plasma at 25 mg/kg, ip after 0.5 to 24 hrs by LC/MS/MS analysis; assay type: ADME, organism-based; method in brief: as §1
[19] = Tmax in C57BL/6 mouse brain at 25 mg/kg, ip after 0.5 to 24 hrs by LC/MS/MS analysis; assay type: ADME, organism-based; method in brief: as §1
[20] = AUClast in C57BL/6 mouse brain at 25 mg/kg, ip after 0.5 to 24 hrs by LC/MS/MS analysis; assay type: ADME, organism-based; method in brief: as §1
[21] = Ratio of drug level in brain to plasma in C57BL/6 mouse at 25 mg/kg, ip after 0.5 to 2 hrs by LC/MS/MS analysis; assay type: ADME, organism-based; details: brain and plasma, read-out: BPR
Method in brief: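 Intraperitoneal dose of 25 mg/kg in mice, three animals per time point. Compound levels in processed brain and in peripheral blood were measured at matched times. Individual brain-to-plasma concentration ratios were calculated for the 0.5 to 2 h time points.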

[22] = target: T1, Protein deacetylase HDAC6 (Homo sapiens, UniProt Q9UBN7); assay: Inhibition of human recombinant HDAC6 using acetyllysine tripeptide coupled with 7-amino-4-methylcoumarin as substrate by fluorescence assay
T1 sequence (Q9UBN7 whole entry): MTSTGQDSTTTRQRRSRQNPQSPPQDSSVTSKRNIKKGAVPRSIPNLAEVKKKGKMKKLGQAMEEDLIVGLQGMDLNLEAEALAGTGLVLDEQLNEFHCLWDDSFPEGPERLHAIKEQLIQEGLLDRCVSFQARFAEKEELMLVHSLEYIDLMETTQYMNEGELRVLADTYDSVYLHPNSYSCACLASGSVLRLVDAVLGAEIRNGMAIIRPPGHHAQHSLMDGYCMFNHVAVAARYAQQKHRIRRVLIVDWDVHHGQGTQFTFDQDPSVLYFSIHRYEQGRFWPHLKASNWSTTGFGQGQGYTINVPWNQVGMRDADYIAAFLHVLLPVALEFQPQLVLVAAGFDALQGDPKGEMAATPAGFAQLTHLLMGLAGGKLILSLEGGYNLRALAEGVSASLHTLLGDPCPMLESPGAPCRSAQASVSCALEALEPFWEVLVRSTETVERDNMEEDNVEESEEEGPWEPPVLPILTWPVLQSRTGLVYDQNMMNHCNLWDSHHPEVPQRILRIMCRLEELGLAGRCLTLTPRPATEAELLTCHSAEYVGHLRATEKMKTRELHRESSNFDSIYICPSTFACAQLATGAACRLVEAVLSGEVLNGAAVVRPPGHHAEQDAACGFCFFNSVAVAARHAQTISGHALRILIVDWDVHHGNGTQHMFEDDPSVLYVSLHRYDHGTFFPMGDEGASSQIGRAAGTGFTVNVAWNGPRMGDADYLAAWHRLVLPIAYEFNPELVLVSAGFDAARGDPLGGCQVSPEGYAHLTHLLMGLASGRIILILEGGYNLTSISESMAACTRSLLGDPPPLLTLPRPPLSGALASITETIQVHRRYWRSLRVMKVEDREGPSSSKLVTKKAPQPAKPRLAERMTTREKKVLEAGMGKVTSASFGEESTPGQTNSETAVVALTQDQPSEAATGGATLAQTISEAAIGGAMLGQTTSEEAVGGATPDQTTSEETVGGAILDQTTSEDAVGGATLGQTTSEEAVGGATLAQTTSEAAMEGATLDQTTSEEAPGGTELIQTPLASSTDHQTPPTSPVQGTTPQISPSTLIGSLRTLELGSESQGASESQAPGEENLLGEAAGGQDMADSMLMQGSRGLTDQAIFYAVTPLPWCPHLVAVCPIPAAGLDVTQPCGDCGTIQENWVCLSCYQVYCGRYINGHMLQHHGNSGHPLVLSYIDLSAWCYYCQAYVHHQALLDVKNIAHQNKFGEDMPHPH

[23] = target: Histone deacetylase 5 (Homo sapiens) (UniProt Q9UQL6); assay: Inhibition of human recombinant HDAC5 using acetyllysine tripeptide coupled with 7-amino-4-methylcoumarin as substrate by fluorescence assay
Mus musculus [24] = species on record: Mus musculus; assay: Inhibition of HDAC in mouse forebrain primary neurons assessed as acetylation of histone H3K9 at 1 to 10 uM after 24 hrs by immunofluorescence assay
Method in brief: (§2)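 Mouse forebrain primary neuronal cultures (DIV13–14) treated 24 h at 1 and 10 μM, n=3. Cells fixed and immunostained for H3K9ac or H4K12ac; nuclear fluorescence intensity quantified by imaging. […] Mean ± SEM; unpaired t-test.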

Mus musculus [25] = species on record: Mus musculus; assay: Inhibition of HDAC in mouse forebrain primary neurons assessed as acetylation of histone H4K12 at 1 to 10 uM after 24 hrs by immunofluorescence assay; method in brief: as §2

Histone deacetylase 2, sequence (Q92769 whole entry): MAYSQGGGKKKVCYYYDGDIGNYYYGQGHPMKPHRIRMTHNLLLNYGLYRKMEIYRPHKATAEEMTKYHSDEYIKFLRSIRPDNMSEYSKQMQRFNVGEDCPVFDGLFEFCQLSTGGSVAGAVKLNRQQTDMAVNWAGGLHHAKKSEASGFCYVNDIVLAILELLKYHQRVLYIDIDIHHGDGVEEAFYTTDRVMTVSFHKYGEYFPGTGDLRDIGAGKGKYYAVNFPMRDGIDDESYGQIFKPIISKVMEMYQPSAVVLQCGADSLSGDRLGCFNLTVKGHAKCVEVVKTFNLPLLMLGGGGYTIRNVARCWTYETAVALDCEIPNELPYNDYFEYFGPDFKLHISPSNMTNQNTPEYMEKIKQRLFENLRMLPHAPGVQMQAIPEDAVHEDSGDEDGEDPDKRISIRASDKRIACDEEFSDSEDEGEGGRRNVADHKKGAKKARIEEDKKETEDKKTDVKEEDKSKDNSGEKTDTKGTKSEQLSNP
Histone deacetylase 1, sequence (Q13547 whole entry): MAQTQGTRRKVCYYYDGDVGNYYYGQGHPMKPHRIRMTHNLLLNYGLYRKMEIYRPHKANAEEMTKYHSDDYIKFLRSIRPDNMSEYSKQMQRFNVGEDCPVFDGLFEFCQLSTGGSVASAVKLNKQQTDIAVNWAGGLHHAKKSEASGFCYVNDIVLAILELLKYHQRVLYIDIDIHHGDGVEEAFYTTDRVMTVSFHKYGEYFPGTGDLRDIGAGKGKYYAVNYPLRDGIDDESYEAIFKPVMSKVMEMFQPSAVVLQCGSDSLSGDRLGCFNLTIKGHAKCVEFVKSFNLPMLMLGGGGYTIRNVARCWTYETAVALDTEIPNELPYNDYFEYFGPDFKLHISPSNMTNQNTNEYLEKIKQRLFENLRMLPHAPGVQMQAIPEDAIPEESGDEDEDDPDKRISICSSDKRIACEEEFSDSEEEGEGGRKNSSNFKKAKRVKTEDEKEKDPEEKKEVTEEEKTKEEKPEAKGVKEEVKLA
Histone deacetylase 3, sequence (O15379 whole entry): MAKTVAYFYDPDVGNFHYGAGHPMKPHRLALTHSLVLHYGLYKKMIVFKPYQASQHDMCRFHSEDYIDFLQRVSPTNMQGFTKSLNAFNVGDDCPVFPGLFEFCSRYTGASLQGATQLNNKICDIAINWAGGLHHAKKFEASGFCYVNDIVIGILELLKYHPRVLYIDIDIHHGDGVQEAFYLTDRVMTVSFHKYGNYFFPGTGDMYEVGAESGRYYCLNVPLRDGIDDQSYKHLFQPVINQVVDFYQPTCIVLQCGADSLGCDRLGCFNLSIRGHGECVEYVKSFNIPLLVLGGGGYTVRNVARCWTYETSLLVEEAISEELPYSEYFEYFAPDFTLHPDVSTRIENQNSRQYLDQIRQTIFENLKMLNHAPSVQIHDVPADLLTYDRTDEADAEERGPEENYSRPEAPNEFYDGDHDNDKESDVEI
Histone deacetylase 5 (Homo sapiens), sequence (Q9UQL6 whole entry): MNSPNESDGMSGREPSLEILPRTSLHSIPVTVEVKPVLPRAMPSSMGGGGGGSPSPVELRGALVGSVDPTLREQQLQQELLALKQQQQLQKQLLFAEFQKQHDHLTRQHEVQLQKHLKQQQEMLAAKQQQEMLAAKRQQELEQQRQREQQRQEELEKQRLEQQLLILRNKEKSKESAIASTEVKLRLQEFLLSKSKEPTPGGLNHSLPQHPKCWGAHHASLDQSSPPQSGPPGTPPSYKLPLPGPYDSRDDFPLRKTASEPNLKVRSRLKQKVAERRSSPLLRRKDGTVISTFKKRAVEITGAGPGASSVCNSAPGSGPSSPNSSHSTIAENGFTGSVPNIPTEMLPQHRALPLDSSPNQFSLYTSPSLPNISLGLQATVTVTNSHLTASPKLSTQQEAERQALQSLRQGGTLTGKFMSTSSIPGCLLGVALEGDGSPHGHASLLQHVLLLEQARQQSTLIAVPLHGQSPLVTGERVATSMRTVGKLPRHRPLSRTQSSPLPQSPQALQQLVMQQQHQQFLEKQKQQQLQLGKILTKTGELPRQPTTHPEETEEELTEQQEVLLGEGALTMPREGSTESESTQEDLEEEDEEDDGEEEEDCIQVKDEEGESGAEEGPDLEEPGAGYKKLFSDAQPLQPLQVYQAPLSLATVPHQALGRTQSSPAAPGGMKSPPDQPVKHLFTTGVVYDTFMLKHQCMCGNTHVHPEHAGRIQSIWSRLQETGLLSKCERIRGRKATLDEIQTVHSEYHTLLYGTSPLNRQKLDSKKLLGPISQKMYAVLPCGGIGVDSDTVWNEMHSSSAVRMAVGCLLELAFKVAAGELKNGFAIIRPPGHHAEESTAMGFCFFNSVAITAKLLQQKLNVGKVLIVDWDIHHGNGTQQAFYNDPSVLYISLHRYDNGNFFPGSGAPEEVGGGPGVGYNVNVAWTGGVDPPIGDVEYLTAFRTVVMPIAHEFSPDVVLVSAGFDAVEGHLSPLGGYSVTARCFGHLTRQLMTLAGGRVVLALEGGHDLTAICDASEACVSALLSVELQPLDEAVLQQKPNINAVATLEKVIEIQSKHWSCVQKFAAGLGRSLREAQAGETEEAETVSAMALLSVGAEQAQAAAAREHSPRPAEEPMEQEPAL

Structure (SMILES): O=C(CCCCCC(=O)N/N=C/c1ccc(-c2cccnc2)cc1)NO
Cmax [1]: 79.1 nM | IC50 (Histone deacetylase 1): 1.1 nM | IC50 (Histone deacetylase 2): 10.8 nM | IC50 (Histone deacetylase 3): 0.8 nM | EC50 [2]: 140 nM | Cmax [3]: 75.7 nM | Cmax [4]: 45.2 nM | Cmax [5]: 13.5 nM | Cmax [6]: 9.73 nM | Cmax [7]: 1900 nM | Cmax [8]: 1670 nM | Cmax [9]: 1220 nM | Cmax [10]: 14.9 nM | Cmax [11]: 6.45 nM | Cmax [12]: 3.72 nM | Tmax [13]: 1 h | AUC(0-t) [14]: 5.41 µM·h | AUC(0-inf) [15]: 5.42 µM·h | t1/2 (Mus musculus [16]): 1.28 h | CL/F [17]: 217 mL/min/kg | MRT [18]: 1.6 h | Tmax [19]: 1 h | AUC(0-t) [20]: 0.12 µM·h | Kp [21]: 0.03 | IC50 [22]: 0.5 nM | inhibition [23]: inactive

Structure (SMILES): O=C(CCCCCCC(=O)N/N=C/c1ccc(-c2ccccc2)cc1)NO
inhibition (Mus musculus [24]): Active | IC50 (Histone deacetylase 1): 0.7 nM | IC50 (Histone deacetylase 2): 1 nM | IC50 (Histone deacetylase 3): 2 nM | inhibition (Mus musculus [25]): Active

Structure (SMILES): O=C(CCCCCC(=O)N/N=C/c1ccc(-c2cncnc2)cc1)NO
IC50 (Histone deacetylase 1): 3.2 nM | IC50 (Histone deacetylase 2): 21 nM | IC50 (Histone deacetylase 3): 2.4 nM

Structure (SMILES): O=C(CCCCCC(=O)N/N=C/c1ccc(-c2ccccc2)cc1)NO
IC50 (Histone deacetylase 1): 1.4 nM | IC50 (Histone deacetylase 2): 2.1 nM | IC50 (Histone deacetylase 3): 3.4 nM | EC50 [2]: 210 nM | Cmax [3]: 60 nM | IC50 [22]: 0.6 nM | inhibition [23]: inactive

Structure (SMILES): COc1ccc(Br)c(/C=N/NC(=O)CCCCCC(=O)NO)c1
IC50 (Histone deacetylase 1): 0.6 nM | IC50 (Histone deacetylase 2): 5 nM | IC50 (Histone deacetylase 3): 1.2 nM

Structure (SMILES): COc1cc(O)cc(OC)c1/C=N/NC(=O)CCCCCC(=O)NO
IC50 (Histone deacetylase 1): 31.4 nM | IC50 (Histone deacetylase 2): 108 nM | IC50 (Histone deacetylase 3): 25.6 nM

Structure (SMILES): O=C(CCCCCC(=O)N/N=C/c1ccc(-c2ccncc2)cc1)NO
IC50 (Histone deacetylase 1): 3.1 nM | IC50 (Histone deacetylase 2): 14.2 nM | IC50 (Histone deacetylase 3): 1.8 nM

The remaining molecules from weak to strong by IC50 (Histone deacetylase 1), led by results:

inhibition (Mus musculus [24]): Active | IC50 (Histone deacetylase 1): 19 nM | IC50 (Histone deacetylase 2): 33 nM | IC50 (Histone deacetylase 3): 61 nM | inhibition (Mus musculus [25]): Active
Structure (SMILES): O=C(CCCCC(=O)N/N=C/c1ccc(-c2ccccc2)cc1)NO

IC50 (Histone deacetylase 1): 8 nM | IC50 (Histone deacetylase 2): 18.8 nM | IC50 (Histone deacetylase 3): 5.4 nM
Structure (SMILES): Cc1ccccc1-c1ccc(/C=N/NC(=O)CCCCCC(=O)NO)cc1

IC50 (Histone deacetylase 1): 2.3 nM | IC50 (Histone deacetylase 2): 6.9 nM | IC50 (Histone deacetylase 3): 1.4 nM
Structure (SMILES): O=C(CCCCCC(=O)N/N=C/c1ccc(-c2ccccn2)cc1)NO

IC50 (Histone deacetylase 1): 2.1 nM | IC50 (Histone deacetylase 2): 6.3 nM | IC50 (Histone deacetylase 3): 1.6 nM
Structure (SMILES): O=C(CCCCCC(=O)N/N=C/c1ccc(-c2cccs2)cc1)NO

From ChEMBL document CHEMBL3758132, “Dissecting structure-activity-relationships of crebinostat: Brain penetrant HDAC inhibitors for neuroepigenetic regulation” (Bioorg Med Chem Lett, 2016)
